# Experiments:
# [1] = biological target: T1, Pancreatic alpha-amylase (Sus scrofa) (UniProt P00690); assay: Inhibition pig alpha-amylase at 300 ug/ml pretreated for 30 mins followed by addition of 1% starch for 10 mins by spectrometer
# T1 sequence (whole entry): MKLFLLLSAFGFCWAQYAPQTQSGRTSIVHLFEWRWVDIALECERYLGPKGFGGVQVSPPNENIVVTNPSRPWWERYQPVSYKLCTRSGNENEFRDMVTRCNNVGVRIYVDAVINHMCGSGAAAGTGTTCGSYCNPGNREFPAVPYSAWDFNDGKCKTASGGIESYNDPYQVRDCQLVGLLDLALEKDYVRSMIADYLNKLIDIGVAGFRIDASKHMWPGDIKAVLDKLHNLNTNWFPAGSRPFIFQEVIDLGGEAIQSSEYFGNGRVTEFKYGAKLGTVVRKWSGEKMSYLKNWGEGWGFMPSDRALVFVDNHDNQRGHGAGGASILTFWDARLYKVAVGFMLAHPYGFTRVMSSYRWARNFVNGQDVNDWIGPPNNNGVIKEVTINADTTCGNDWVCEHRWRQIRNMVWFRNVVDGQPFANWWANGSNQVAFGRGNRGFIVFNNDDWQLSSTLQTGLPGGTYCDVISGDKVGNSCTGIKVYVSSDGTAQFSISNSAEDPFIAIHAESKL
# Outline: (§1)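 Porcine pancreatic α-amylase (1.28 mg in 25 ml PBS) was preincubated with compounds in methanol (50, 150 or 300 µg/ml) at 37°C for 30 min. PBS containing 1% starch was then added for 10 min at 37°C. The reaction was stopped with DNSA in a boiling bath for 10 min, and OD was read at 540 nm against a 0.2% maltose reference. Acarbose was the positive control. Runs were in triplicate with SD, giving % inhibition relative to an uninhibited control.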
# [2] = biological target: T1, Pancreatic alpha-amylase (Sus scrofa); assay: Inhibition pig alpha-amylase at 50 to 300 ug/ml pretreated for 30 mins followed by addition of 1% starch for 10 mins by spectrometer
# Outline: as §1, with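 “PBS” for “Porcine pancreatic α-amylase (1.28 mg in 25 ml PBS) was preincubated with compounds in methanol (50, 150 or 300 µg/ml) at 37°C for 30 min. PBS”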
# [3] = biological target: T1, Pancreatic alpha-amylase (Sus scrofa); settings: 100 mg/ml
SMILES,inhibition [2] [%],further results
CCOC(=O)C1=C(C)NC(=S)NC1c1ccccc1 (configuration not stated),–,inhibition [1]: 97.2%
CCOC(=O)C1=C(C)NC(=O)NC1c1cccc([N+](=O)[O-])c1 (configuration not stated),26.5,–
CCOC(=O)C1=C(C)NC(=O)NC1c1ccc([N+](=O)[O-])cc1 (configuration not stated),0,–
CCOC(=O)C1=C(C)NC(=O)NC1c1ccccc1 (configuration not stated),0,–
C[C@H]1O[C@H](O[C@H]2[C@H](O)[C@@H](O)[C@@H](O[C@H]3[C@H](O)[C@@H](O)C(O)O[C@@H]3CO)O[C@@H]2CO)[C@H](O)[C@@H](O)[C@@H]1N[C@H]1C=C(CO)[C@@H](O)[C@H](O)[C@H]1O (some centres not stated),–,inhibition [3]: 100%
CCOC(=O)C1=C(C)NC(=O)NC1c1ccc(OC)cc1 (configuration not stated),0,–
CCOC(=O)C1=C(C)NC(=O)NC1c1ccc(F)cc1 (configuration not stated),63.8,–
CCOC(=O)C1=C(C)NC(=S)NC1c1cccc(OC)c1 (configuration not stated),0,–
CCOC(=O)C1=C(C)NC(=O)NC1c1ccccc1F (configuration not stated),0,–
CCOC(=O)C1=C(C)NC(=S)N[C@H]1c1cccc(O)c1,0,–
CCOC(=O)C1=C(C)NC(=S)NC1c1ccc(OC)cc1 (configuration not stated),66.5,–
CCOC(=O)C1=C(C)NC(=O)NC1c1ccc2c(c1)OCO2 (configuration not stated),0,–

# Reference: ChEMBL document CHEMBL3286173, “Graphite catalyzed solvent free synthesis of dihydropyrimidin-2(1H)-ones/thiones and their antidiabetic activity” (Bioorg Med Chem Lett, 2014)
